Each block holds one compound with its values, some of them ahead of it. Active and inactive are the calls of the source. No cut-off for these calls is given here.
Assays:
[1] = system: RAW264.7; test: Antiinflammatory activity in mouse RAW264.7 cells assessed as inhibition of LPS-stimulated nitric oxide production at 10 uM preincubated for 2 hrs followed by LPS stimulation for 24 hrs by Griess reagent based assay relative to control; type: functional; conditions: time 26 hrs
Method in brief: (§1)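 RAW264.7 cells pretreated 2 h with compound, then LPS (500 ng/mL) 24 h. Nitrite in culture supernatant measured with Griess reagent (1% sulfanilamide in 5% H3PO4, 0.1% N-(1-naphthyl)ethylenediamine dihydrochloride). Inhibition % as mean ± SEM of triplicates; negative values denote enhancement of NO.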

[2] = system: RAW264.7; test: Antiinflammatory activity in mouse RAW264.7 cells assessed as inhibition of LPS-stimulated nitric oxide production at 20 uM preincubated for 2 hrs followed by LPS stimulation for 24 hrs by Griess reagent based assay relative to control; type: functional; conditions: time 26 hrs; method in brief: as §1
[3] = system: RAW264.7; test: Antiinflammatory activity in mouse RAW264.7 cells assessed as inhibition of LPS-stimulated nitric oxide production preincubated for 2 hrs followed by LPS stimulation for 24 hrs by Griess reagent based assay; type: functional, cell-based; conditions: for inhibition: time 26.0 hrs; method in brief: as §1
[4] = system: RAW264.7; test: Antiinflammatory activity in mouse RAW264.7 cells assessed as inhibition of nitric oxide production incubated for 2 hrs by Griess reagent based assay; type: functional, cell-based; method in brief: as §1
[5] = system: HEK-293T; test: Cytotoxicity against HEK293T cells at 3 to 30 uM by MTS assay; type: toxicity, cell-based; conditions: human, dose 3-30 µM
Method in brief: (§2)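 MTS viability assay in RAW264.7 and 293T cells at 3, 10 and 30 μM.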

[6] = system: RAW264.7; test: Cytotoxicity against mouse RAW264.7 cells at 3 to 30 uM by MTS assay; type: toxicity, cell-based; conditions: raw264.7, 30 µM, dose 3-30 µM; method in brief: as §2
[7] = system: RAW264.7; test: Antiinflammatory activity in LPS-stimulated mouse RAW264.7 cells assessed as inhibition in IL-1beta level at 3 to 30 uM preincubated for 2 hrs followed by LPS stimulation for 24 hrs by ELISA; type: functional, cell-based; conditions: dose 3-30 µM, time 26.0 hrs
Method in brief: (§3)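 RAW264.7 macrophages pretreated 2 h with compound, or Bay11-7082 as positive control, then LPS (500 ng/mL) for 24 h. IL-6, IL-1β and TNF-α in supernatants quantified by ELISA. Mean ± SEM.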

[8] = species on record: Mus musculus; test: Antiinflammatory activity in DNCB-stimulated atopic dermatitis BALB/c mouse model assessed as reduction in dermal thickness of ear at 0.5 % pretreated for 30 mins followed by DNCB re-treatment measured after 3 hrs by H and E staining based microscopic analysis; type: functional, organism-based; conditions: time 3.5 hrs
Method in brief: (§4)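 DNCB-induced atopic dermatitis model in mouse ears, lesions peaking day 7 after sensitization; test agent applied at 0.5%. Ear thickness measured daily with a digimatic micrometer; ear lesions photographed. Ear specimens H&E-stained and examined microscopically for epidermal and dermal thickness and inflammatory cell infiltration. Mean ± SEM.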

[9] = species on record: Mus musculus; test: Antiinflammatory activity in DNCB-stimulated atopic dermatitis BALB/c mouse model assessed as reduction in ear swelling at 0.5 % pretreated for 30 mins followed by DNCB re-treatment measured after 3 hrs; type: functional, organism-based; conditions: time 3.5 hrs; method in brief: as §4
[10] = system: RAW264.7; test: Antiinflammatory activity in mouse RAW264.7 cells assessed as inhibition of NF-kappaB translocation from cytosol to nucleus at 30 uM preincubated for 2 hrs followed by LPS stimulation for 2 hrs by immunofluorescence staining analysis; type: functional, cell-based; conditions: time 4.0 hrs
Method in brief: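 RAW264.7 cells in glass chamber wells overnight, treated 2 h with compound (30 μM) or Bay (20 μM), then LPS for 2 h. Immunostained for NF-κB p65 with Alexa Fluor 488 secondary; nuclei counterstained with DAPI in antifade medium; fluorescence imaging.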

[11] = system: RAW264.7; test: Antiinflammatory activity in LPS-stimulated mouse RAW264.7 cells assessed as reduction in iNOS level at 10 to 30 uM preincubated for 2 hrs followed by LPS stimulation for 20 hrs by Western blot analysis; type: functional, cell-based; conditions: dose 10-30 µM, time 22.0 hrs
Method in brief: (§5)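 RAW264.7 cells pretreated 2 h with compound, then LPS (200 ng/mL) for 20 h. iNOS and COX-2 protein assessed by Western blot.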

[12] = species on record: Mus musculus; test: Antiinflammatory activity in DNCB-stimulated atopic dermatitis BALB/c mouse model assessed as reduction in infiltration of inflammatory cells of ear at 0.5 % pretreated for 30 mins followed by DNCB re-treatment measured after 3 hrs by H and E staining based microscopic analysis; type: functional, organism-based; conditions: time 3.5 hrs; method in brief: as §4
[13] = species on record: Mus musculus; test: Antiinflammatory activity in DNCB-stimulated atopic dermatitis BALB/c mouse model assessed as reduction in epidermal thickness of ear at 0.5 % pretreated for 30 mins followed by DNCB re-treatment measured after 3 hrs by H and E staining based microscopic analysis; type: functional, organism-based; conditions: time 3.5 hrs; method in brief: as §4
[14] = system: HEK-293T; test: Antiinflammatory activity in HEK293T cells transfected with NF-kappaB (unknown origin) assessed as inhibition in NF-kB transcription at 3 to 30 uM preincubated for 2 hrs followed by PMA stimulation for 24 hrs by SEAP reporter gene based Quanti-blue assay; type: functional, cell-based; conditions: Homo sapiens, dose 3-30 µM, time 26.0 hrs
Method in brief: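 293T cells on poly-D-lysine-coated wells transfected overnight with pNF-κB-SEAP. Treated with compound for 2 h, then PMA (50 ng/mL) for 24 h. Bay 11-7082 (20 μM) served as NF-κB inhibitor control. SEAP activity read with QUANTI-Blue. Mean ± SEM.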

[15] = species on record: Mus musculus; test: Antiinflammatory activity in DNCB-stimulated atopic dermatitis BALB/c mouse model assessed as reduction in skin lesion at 0.5 % pretreated for 30 mins followed by DNCB re-treatment measured after 3 hrs; type: functional, organism-based; conditions: time 3.5 hrs; method in brief: as §4
[16] = system: RAW264.7; test: Antiinflammatory activity in LPS-stimulated mouse RAW264.7 cells assessed as reduction in COX-2 level at 10 to 30 uM preincubated for 2 hrs followed by LPS stimulation for 20 hrs by Western blot analysis; type: functional, cell-based; conditions: dose 10-30 µM, time 22.0 hrs; method in brief: as §5
[17] = system: RAW264.7; test: Antiinflammatory activity in LPS-stimulated mouse RAW264.7 cells assessed as inhibition in IL-6 level at 3 to 30 uM preincubated for 2 hrs followed by LPS stimulation for 24 hrs by ELISA; type: functional, cell-based; conditions: dose 3-30 µM, time 26.0 hrs; method in brief: as §3
[18] = target: TLR4-MyD88 (Mus musculus) (UniProt Q9QUK6+P22366); test: Inhibition of TLR4-MyD88 interaction in mouse RAW264.7 cells at 30 uM preincubated for 2 hrs followed by LPS stimulation for 24 hrs by co-immunoprecipitation analysis; type: cell-based; conditions: time 26.0 hrs
Chain of TLR4-MyD88 (Mus musculus) (P22366 whole entry, looked up): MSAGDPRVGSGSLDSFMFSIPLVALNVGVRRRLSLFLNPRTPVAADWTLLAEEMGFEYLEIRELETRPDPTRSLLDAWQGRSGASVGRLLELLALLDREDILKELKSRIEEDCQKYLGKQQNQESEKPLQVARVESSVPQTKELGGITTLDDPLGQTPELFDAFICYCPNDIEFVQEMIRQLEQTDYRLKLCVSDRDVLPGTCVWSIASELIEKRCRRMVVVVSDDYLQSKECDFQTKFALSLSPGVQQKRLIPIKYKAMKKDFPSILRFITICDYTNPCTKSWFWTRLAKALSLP
Chain of TLR4-MyD88 (Mus musculus) (Q9QUK6 whole entry, looked up): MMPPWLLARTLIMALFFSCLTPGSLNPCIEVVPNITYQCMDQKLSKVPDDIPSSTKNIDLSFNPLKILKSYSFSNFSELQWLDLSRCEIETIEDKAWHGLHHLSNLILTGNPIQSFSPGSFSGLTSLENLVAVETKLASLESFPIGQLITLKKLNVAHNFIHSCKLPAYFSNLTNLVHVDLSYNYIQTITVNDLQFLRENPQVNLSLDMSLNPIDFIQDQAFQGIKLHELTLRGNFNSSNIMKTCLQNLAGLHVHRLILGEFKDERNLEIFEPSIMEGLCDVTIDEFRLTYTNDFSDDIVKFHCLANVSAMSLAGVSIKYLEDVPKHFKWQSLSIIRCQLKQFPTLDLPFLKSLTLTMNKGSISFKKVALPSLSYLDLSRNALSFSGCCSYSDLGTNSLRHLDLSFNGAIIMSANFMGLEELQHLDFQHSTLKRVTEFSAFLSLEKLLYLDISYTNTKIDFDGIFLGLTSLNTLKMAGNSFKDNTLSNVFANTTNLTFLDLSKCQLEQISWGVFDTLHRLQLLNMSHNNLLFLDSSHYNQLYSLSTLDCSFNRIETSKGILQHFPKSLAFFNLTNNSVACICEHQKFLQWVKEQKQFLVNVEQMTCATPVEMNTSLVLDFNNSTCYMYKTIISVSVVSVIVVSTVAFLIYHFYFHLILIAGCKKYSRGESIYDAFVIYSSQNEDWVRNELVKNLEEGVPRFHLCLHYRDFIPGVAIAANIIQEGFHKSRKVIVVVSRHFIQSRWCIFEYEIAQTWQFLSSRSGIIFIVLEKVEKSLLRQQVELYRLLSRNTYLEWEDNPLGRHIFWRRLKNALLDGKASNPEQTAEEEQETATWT
Method in brief: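 RAW264.7 cells treated with compound at 30 μM for 2 h, then LPS (500 ng/mL) for 24 h. Lysates immunoprecipitated with MyD88- or TLR4-specific antibodies on protein A/G agarose beads; immunocomplexes probed by Western blot for TLR4 or MyD88.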

[19] = system: RAW264.7; test: Antiinflammatory activity in LPS-stimulated mouse RAW264.7 cells assessed as inhibition in TNF-alpha level at 3 to 30 uM preincubated for 2 hrs followed by LPS stimulation for 24 hrs by ELISA; type: functional, cell-based; conditions: dose 3-30 µM, time 26.0 hrs; method in brief: as §3

Structure (SMILES): Fc1ccc(C2CC2Cn2cnc3c(Cl)nc(Cl)nc32)cc1 (stereo not given)
- inhibition at 10 µM [1]: 4.11%
- inhibition at 20 µM [2]: 17.1%

Structure (SMILES): Fc1ccc(/C=C/Cn2cnc3c(Cl)nc(Cl)nc32)cc1
- inhibition at 10 µM [1]: 29.3%
- inhibition at 20 µM [2]: 40.5%

Structure (SMILES): Nc1nc(Cl)nc2c1ncn2CC1CC1c1ccc(F)cc1 (stereo not given)
- inhibition [3]: inactive
- inhibition [4]: inactive
- inhibition at 10 µM [1]: -6.22%
- inhibition at 20 µM [2]: 1.56%

Structure (SMILES): CNc1nc(Cl)nc2c1ncn2CC1CC1c1ccc(F)cc1 (stereo not given)
- inhibition at 10 µM [1]: 11.2%
- inhibition at 20 µM [2]: 11.9%

Structure (SMILES): CNc1nc(Cl)nc2c1ncn2C/C=C/c1ccc(F)cc1
- inhibition at 10 µM [1]: 28.2%
- inhibition at 20 µM [2]: 36.5%

Structure (SMILES): Nc1ncnc2c1ncn2C/C=C/c1ccc(F)cc1
- inhibition [3]: inactive
- inhibition [4]: inactive
- inhibition at 10 µM [1]: -17.1%
- inhibition at 20 µM [2]: -19.3%

Structure (SMILES): CNc1nc(Cl)nc2c1ncn2C/C=C/c1ccccc1
- inhibition at 10 µM [1]: 26.8%
- inhibition at 20 µM [2]: 34.7%

Structure (SMILES): Cc1ccc(/C=C/Cn2cnc3c(Cl)ncnc32)cc1
- inhibition at 10 µM [1]: 13.5%
- inhibition at 20 µM [2]: 12.1%

Structure (SMILES): Clc1ncnc2c1ncn2C/C=C/c1ccccc1
- inhibition at 10 µM [1]: 15.1%
- inhibition at 20 µM [2]: 14.8%

Structure (SMILES): CNc1ncnc2c1ncn2C/C=C/c1ccccc1
- inhibition at 10 µM [1]: 19.3%
- inhibition at 20 µM [2]: 33.4%

Structure (SMILES): CNc1nc(Cl)nc2c1ncn2C/C=C/c1ccc(C)cc1
- inhibition at 10 µM [1]: 28.4%
- inhibition at 20 µM [2]: 34.6%

Structure (SMILES): CNc1ncnc2c1ncn2C/C=C/c1ccc(F)cc1
- inhibition at 10 µM [1]: 0.97%
- inhibition at 20 µM [2]: 2.9%

Structure (SMILES): CNc1ncnc2c1ncn2C/C=C/c1ccc(C)cc1
- inhibition [3]: inactive
- inhibition [4]: inactive
- inhibition at 10 µM [1]: -7%
- inhibition at 20 µM [2]: -15.7%

Structure (SMILES): ONc1nc(Cl)nc2c1ncn2C/C=C/c1ccc(F)cc1
- inhibition at 10 µM [1]: 4.59%
- inhibition at 20 µM [2]: 17.6%

Structure (SMILES): Cc1ccc(/C=C/Cn2cnc3c(N)nc(Cl)nc32)cc1
- inhibition at 10 µM [1]: 11.9%
- inhibition at 20 µM [2]: 11.2%

Structure (SMILES): Clc1nc(Cl)c2ncn(C/C=C/c3ccccc3)c2n1
- inhibition at 10 µM [1]: 22.2%
- inhibition at 20 µM [2]: 34.7%

- IC50 [3]: 26.4 µM
Structure (SMILES): Oc1ccc(/C=C/c2cc(O)cc(O)c2)cc1 [RESVERATROL]
- Activity [5]: Non-Toxic
- inhibition at 10 µM [1]: 26.6%
- inhibition at 20 µM [2]: 38.6%
- Activity [6]: Non-Toxic

Structure (SMILES): Cc1ccc(/C=C/Cn2cnc3c(F)nc(F)nc32)cc1
- inhibition at 10 µM [1]: 5.88%
- inhibition at 20 µM [2]: 12.1%

Structure (SMILES): Cc1ccc(/C=C/Cn2cnc3c(Cl)nc(F)nc32)cc1
- inhibition at 10 µM [1]: 31.1%
- inhibition at 20 µM [2]: 60.5%

Structure (SMILES): ONc1nc(Cl)nc2c1ncn2C/C=C/c1ccccc1
- inhibition at 10 µM [1]: 57.4%
- inhibition at 20 µM [2]: 51.2%

Structure (SMILES): Nc1nc(Cl)nc2c1ncn2C/C=C/c1ccccc1
- inhibition [3]: inactive
- inhibition [4]: inactive
- inhibition at 10 µM [1]: -5.27%
- inhibition at 20 µM [2]: 2.46%

Structure (SMILES): Cc1ccc(/C=C/Cn2cnc3c(NO)nc(Cl)nc32)cc1
- inhibition at 10 µM [1]: 36.8%
- inhibition at 20 µM [2]: 40.9%

Structure (SMILES): Cc1ccc(/C=C/Cn2cnc3c(N)ncnc32)cc1
- inhibition [3]: inactive
- inhibition [4]: inactive
- inhibition at 10 µM [1]: 0.48%
- inhibition at 20 µM [2]: -7.73%

Structure (SMILES): Nc1ncnc2c1ncn2C/C=C/c1ccccc1
- inhibition [3]: inactive
- inhibition [4]: inactive
- inhibition at 10 µM [1]: -3.38%
- inhibition at 20 µM [2]: -13.3%

Structure (SMILES): Nc1nc(Cl)nc2c1ncn2C/C=C/c1ccc(F)cc1
- inhibition at 10 µM [1]: 13.9%
- inhibition at 20 µM [2]: 24.1%

- IC50 [3]: 6.4 µM
- inhibition [18]: Active
Structure (SMILES): Cc1ccc(/C=C/Cn2cnc3c(Cl)nc(Cl)nc32)cc1
- Activity [5]: Non-Toxic
- inhibition [7]: Active
- Activity [8]: Active
- Activity [9]: Active
- inhibition [10]: Active
- Activity [11]: Active
- Activity [12]: Active
- Activity [13]: Active
- inhibition at 10 µM [1]: 31.9%
- inhibition [14]: Active
- Activity [15]: Active
- inhibition at 20 µM [2]: 60.4%
- Activity [16]: Active
- inhibition [17]: Active
- Activity [6]: Non-Toxic
- inhibition [19]: Active

Structure (SMILES): Fc1ccc(/C=C/Cn2cnc3c(Cl)ncnc32)cc1
- inhibition at 10 µM [1]: 11.6%
- inhibition at 20 µM [2]: 30.2%

Reference: ChEMBL document CHEMBL5390324, “Synthesis of 9-Cinnamyl-9H-purine Derivatives as Novel TLR4/MyD88/NF-κB Pathway Inhibitors for Anti-inflammatory Effects” (ACS Med Chem Lett, 2023)
